Here are results for one molecule from ChEMBL document CHEMBL4706643 (J Med Chem, 2021).

Data set [1] in a line: AUC (0 to infinity) in C57BL/6 mouse at 5 mg/kg, iv. Type of data set: ADME, organism-based. The arrangement: time infinity, route intravenous, dose 5 mg/kg. To be noted: in vivo. The method in brief: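 Male C57BL/6 mice, n = 3, dosed IV at 5 mg/kg, IP at 10 mg/kg or by oral gavage (PO) at 10 mg/kg. All doses formulated in DMSO:cremophor:0.9% NaCl = 5:5:90. AUC from time zero to infinity (h*ng/mL) was derived from plasma drug levels and is reported as the mean of the males.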

For data set [2], the target named is T1, Solute carrier organic anion transporter family member 1B1 (Homo sapiens, UniProt Q9Y6L6).
T1 sequence (Q9Y6L6 whole entry): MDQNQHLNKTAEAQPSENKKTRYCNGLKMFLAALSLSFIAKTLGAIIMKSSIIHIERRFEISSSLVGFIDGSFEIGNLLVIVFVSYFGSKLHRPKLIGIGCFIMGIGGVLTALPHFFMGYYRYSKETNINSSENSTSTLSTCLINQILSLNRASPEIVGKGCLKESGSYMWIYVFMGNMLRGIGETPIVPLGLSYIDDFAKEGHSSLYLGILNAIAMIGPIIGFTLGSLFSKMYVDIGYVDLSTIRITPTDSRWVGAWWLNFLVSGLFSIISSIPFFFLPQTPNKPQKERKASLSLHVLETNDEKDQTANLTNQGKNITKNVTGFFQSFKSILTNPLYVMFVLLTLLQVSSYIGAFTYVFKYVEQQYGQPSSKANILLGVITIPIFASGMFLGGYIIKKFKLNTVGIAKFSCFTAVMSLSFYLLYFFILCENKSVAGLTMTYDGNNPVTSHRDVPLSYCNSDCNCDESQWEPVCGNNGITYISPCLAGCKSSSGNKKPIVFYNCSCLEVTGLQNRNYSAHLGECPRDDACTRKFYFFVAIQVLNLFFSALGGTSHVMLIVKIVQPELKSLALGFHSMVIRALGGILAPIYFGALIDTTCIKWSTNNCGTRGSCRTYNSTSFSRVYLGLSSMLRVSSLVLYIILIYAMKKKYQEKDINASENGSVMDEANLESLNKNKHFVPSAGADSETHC
In words: Inhibition of OATP1B1 (unknown origin) mediated [3H]-estrone sulfate uptake expressed in human HepG2 cells. Type of data set: cell-based.

Data set [3] addresses T2, Hepatic sodium/bile acid cotransporter (Homo sapiens, UniProt Q14973).
T2 sequence (Q14973 whole entry): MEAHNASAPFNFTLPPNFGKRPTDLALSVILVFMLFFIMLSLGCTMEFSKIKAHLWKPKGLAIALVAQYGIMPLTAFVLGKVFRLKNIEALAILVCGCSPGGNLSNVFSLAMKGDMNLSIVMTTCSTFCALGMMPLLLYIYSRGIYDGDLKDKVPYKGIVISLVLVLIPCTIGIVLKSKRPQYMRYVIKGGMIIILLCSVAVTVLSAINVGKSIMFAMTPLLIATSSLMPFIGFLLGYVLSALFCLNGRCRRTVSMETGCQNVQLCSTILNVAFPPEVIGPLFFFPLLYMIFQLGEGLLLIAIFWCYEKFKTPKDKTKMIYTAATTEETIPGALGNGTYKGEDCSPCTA
As to the kind of experiment: Inhibition of human NTCP expressed in human HepG2 cells assessed as decrease in NTCP surface expression at 2 uM incubated for 2 hrs by DAPI staining based analysis. Type of data set: cell-based. The settings on record: hepg2, 2 h, 2 h. In a few lines:
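HepG2-NTCP cells treated 2 h with DMSO, compound or TLCA at 2 μM, then immunostained for NTCP to assess cell-surface distribution.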

Data set [4] deals with T2, Hepatic sodium/bile acid cotransporter. In words: Inhibition of human NTCP-mediated [3H]-TCA uptake expressed in human HepG2 cells at 2 uM incubated for 2 hrs followed by substrate addition and measured for 10 mins by microbeta liquid scintillation counter analysis. Type of data set: cell-based. The settings on record: hepg2, 2.167 h, time 130 min. The method in brief:
(§1)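 HepG2 cells expressing NTCP (human, mouse, monkey or tree shrew) seeded 4–6 h, PMM 20–24 h; compound 2 h, then Na+ Ringer's buffer with 2 μM 3H-TCA, 37 °C 10 min; PBS washes, lysis in 1% Triton X-100, scintillation counting. Single-concentration lines at 2 μM.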

Data set [5] has the same target. In words: Inhibition of Myr95F binding to human NTCP expressed in HepG2 cells assessed as decrease in cell membrane staining at 1 uM incubated for 2 hrs by fluorescence staining based analysis. The settings on record: hepg2, 2 h. In a few lines:
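HepG2-NTCP cells stained with fluorescent Myr59F pre-S1 peptide in presence of DMSO, compound (1 μM) or Myr47 (200 nM); membrane staining intensity quantified.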

Data set [6] in a line: Intrinsic clearance in rat liver microsomes at 1 uM preincubated for 5 mins followed by NADPH addition and measured upto 60 mins by LC-MS analysis. Type of data set: ADME, Microsome. To be noted: time 65 min, read-out: CLH. Background: Liver microsomes are a subcellular fraction often used to study metabolism.
Data set [7] concerns the target T3, Hepatic sodium/bile acid cotransporter (Mus musculus, UniProt O08705).
T3 sequence (O08705 whole entry): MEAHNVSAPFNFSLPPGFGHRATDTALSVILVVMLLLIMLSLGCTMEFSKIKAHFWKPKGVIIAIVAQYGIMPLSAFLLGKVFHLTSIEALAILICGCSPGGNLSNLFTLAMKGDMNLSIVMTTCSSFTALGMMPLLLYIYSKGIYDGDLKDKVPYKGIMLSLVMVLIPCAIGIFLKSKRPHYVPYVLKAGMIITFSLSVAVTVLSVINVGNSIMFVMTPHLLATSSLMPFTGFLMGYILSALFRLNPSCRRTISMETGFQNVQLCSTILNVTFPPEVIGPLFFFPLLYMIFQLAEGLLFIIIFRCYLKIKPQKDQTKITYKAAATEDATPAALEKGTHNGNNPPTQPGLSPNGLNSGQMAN
As to the kind of experiment: Inhibition of mouse NTCP-mediated [3H]-TCA uptake expressed in human HepG2 cells at 2 uM incubated for 2 hrs followed by substrate addition and measured for 10 mins by microbeta liquid scintillation counter analysis. Type of data set: cell-based. To be noted: hepg2, 2.167 h, time 130 min. The method in brief:
as §1

The test system of data set [8] is HepG2. As to the kind of experiment: Cytotoxicity against human HepG2 cells at 100 uM. Type of data set: cell-based. The settings on record: hepg2, 100 µM.
Data set [9] has as its system Hepatitis delta virus. As to the kind of experiment: Antiviral activity […] infected in C57B/L transgenic mouse harbouring human NTCP assessed as decrease in viral RNA levels in liver at 40 mg/kg, ip administered as single dose followed by HDV challenge at day 2 and measured at day 8 post infection by qPCR analysis. Type of data set: functional, organism-based. To be noted: time 8.0 day. The method in brief:
(§2)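 Neonatal hNTCP-transgenic C57B/L mice received 40 mg/kg i.p. before HDV inoculation, either once or on two consecutive days (n = 4 per group; vehicle group n = 5). HDV was given at 5 × 10⁹ Geq i.p. on day 9 after birth, and mice were sacrificed on day 15. Liver RNA was assayed by RT-qPCR on cDNA from 20 ng RNA, with NTCP mRNA also measured. Group medians are shown.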
(Real-time PCR tracks product formation cycle by cycle.)

Data set [10] relates to Hepatitis delta virus. In words: Antiviral activity against HDV infected in C57B/L transgenic mouse harbouring human NTCP assessed as decrease in viral RNA levels in liver at 40 mg/kg, ip administered for 2 consecutive days followed by HDV challenge at day 2 and measured at day 8 post infection by qPCR analysis. Type of data set: functional, organism-based. The settings on record: time 8.0 day. The method in brief:
as §2

The test system of data set [11] is HepG2. In words: Inhibition of monkey NTCP-mediated [3H]-TCA uptake expressed in human HepG2 cells at 2 uM incubated for 2 hrs followed by substrate addition and measured for 10 mins by microbeta liquid scintillation counter analysis. Type of data set: cell-based. The settings on record: Macaca mulatta. In a few lines:
as §1

Molecules are shown by their SMILES. “Also recorded” adds a separate entry of the source. Active and inactive are the calls of the source. The rule behind the calls is not given here.

For `CC[C@@H]1NC(=O)[C@H]([C@@H]2O[C@@H](Sc3cccc(OCc4ccccc4)c3)C[C@H]2C)N(C)C(=O)[C@H](C(C)C)N(C)C(=O)[C@H](CC(C)C)N(C)C(=O)[C@H](CC(C)C)N(C)C(=O)[C@@H](C)NC(=O)[C@H](C)NC(=O)[C@H](CC(C)C)N(C)C(=O)[C@H](C(C)C)NC(=O)[C@H](CC(C)C)N(C)C(=O)CN(C)C1=O`, in [1], the AUC(0-inf) (commonly total exposure, with the tail of the curve extrapolated) was determined as 39700 ng·h/mL. Besides, the IC50 – broadly, the concentration that inhibits the measured activity by half – in data set [2] is 2.27 µM. Moreover, the “inhibition (INH)” value in data set [3] is recorded as “Active; also recorded: Not Active”; in data set [4], “Active”; in data set [5] it was “Active”; in [7], “Active”. The microsomal CLint at 1 µM in [6] came out at 2.2 µL/min/mg. For the same molecule, the Activity entry in data set [8] is recorded as “Non-Toxic”. The result in data set [9] and in [10] was Active. In addition, the inhibition entry in data set [11] was “Active”.
